Experiments:
[1] = test system: Human immunodeficiency virus; test: Antiviral activity against Human immunodeficiency virus expressing RT Y181C mutant infected in human MT4 cells by p24 antigen assay in the presence of 10% FBS; type: functional; conditions: Human immunodeficiency virus 1, MT4; read-out: CIC95
Outline: (§1)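 Spread assay in MT-4 human T-lymphoid cells in RPMI 1640 with 10% FBS. CIC95 is the concentration inhibiting viral spread by >95%, reported as the geometric mean of at least 2 determinations. Cytotoxicity was checked up to 8.3 μM.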

[2] = Plasma clearance in Sprague-Dawley rat at 10 mg/kg, po and 2 mg/kg, iv; type: ADME, organism-based
Outline: (§2)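 Sprague Dawley rats given iv dose 2 mpk as a DMSO solution via indwelling jugular vein cannula, and p.o. dose 10 mpk as aqueous methylcellulose (methocel) suspension. Plasma levels by LC-MS; absolute oral bioavailability from comparison of mean plasma AUC. Average of at least 2 rats.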

[3] = Inhibition of Human immunodeficiency virus wild type reverse transcriptase by SPA assay
Outline: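 Wild-type HIV RT enzyme inhibition measured in a standard SPA assay. Values are geometric mean of at least two determinations.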

[4] = test system: Human immunodeficiency virus; test: Antiviral activity against Human immunodeficiency virus expressing wild type RT infected in human MT4 cells by p24 antigen assay in the presence of 50% normal human serum relative to UK-453061; type: functional
[5] = Plasma protein binding in human; type: ADME, cell-free; conditions: read-out: PPB (converted)
[6] = Volume of distribution in Sprague-Dawley rat at 10 mg/kg, po and 2 mg/kg, iv; type: ADME, organism-based; conditions: in vivo; outline: as §2
[7] = test system: Human immunodeficiency virus; test: Antiviral activity against Human immunodeficiency virus expressing RT Y181C mutant infected in human MT4 cells by p24 antigen assay in the presence of 50% normal human serum; type: functional; conditions: Human immunodeficiency virus 1, MT4; read-out: CIC95
Outline: (§3)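 MT-4 human T-lymphoid cells were kept in RPMI 1640 containing 50% normal human serum to assess protein binding. Readout is CIC95, the concentration blocking >95% of virus spread. Values are geometric means of at least 2 determinations.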

[8] = test system: Human immunodeficiency virus; test: Antiviral activity against Human immunodeficiency virus expressing RT K103N/Y181C double mutant infected in human MT4 cells by p24 antigen assay in the presence of 10% FBS relative to MK-4965; type: functional
[9] = test system: Human immunodeficiency virus; test: Antiviral activity against Human immunodeficiency virus expressing RT K103N mutant infected in human MT4 cells by p24 antigen assay in the presence of 50% normal human serum; type: functional; conditions: Human immunodeficiency virus 1, MT4; read-out: CIC95; outline: as §3
[10] = test system: Human immunodeficiency virus; test: Antiviral activity against Human immunodeficiency virus expressing RT K103N/Y181C double mutant infected in human MT4 cells by p24 antigen assay in the presence of 50% normal human serum; type: functional; conditions: Human immunodeficiency virus 1, MT4; read-out: CIC95; outline: as §3
[11] = test system: Human immunodeficiency virus; test: Antiviral activity against Human immunodeficiency virus expressing wild type RT infected in human MT4 cells by p24 antigen assay in the presence of 10% FBS; type: functional; conditions: Human immunodeficiency virus 1, MT4; read-out: CIC95
Outline: (§4)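 CIC95 = concentration at which spread of virus is inhibited by >95% in MT-4 human T-lymphoid cells in RPMI 1640 medium containing either 10% FBS or 50% normal human serum (to assess protein binding). Geometric mean of at least 2 determinations.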

[12] = test system: Human immunodeficiency virus; test: Antiviral activity against Human immunodeficiency virus expressing wild type RT infected in human MT4 cells by p24 antigen assay in the presence of 50% normal human serum; type: functional; conditions: Human immunodeficiency virus 1, MT4; read-out: CIC95; outline: as §4
[13] = Half life in Sprague-Dawley rat at 10 mg/kg, po and 2 mg/kg, iv; type: ADME, organism-based; conditions: in vivo; outline: as §2
[14] = test system: Human immunodeficiency virus; test: Antiviral activity against Human immunodeficiency virus expressing wild type RT infected in human MT4 cells by p24 antigen assay in the presence of 50% normal human serum relative to TMC-278; type: functional
MT4 [15] = test: Cytotoxicity against human MT4 cells up to 8.3 uM; type: cell-based
Outline: (§5)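 Cytotoxicity in MT-4 human T-lymphoid cells run alongside the cell culture antiviral assay (RPMI 1640, 10% FBS or 50% NHS), tested up to the assay upper limit of 8.3 μM.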

[16] = test system: Human immunodeficiency virus; test: Antiviral activity against Human immunodeficiency virus expressing RT K103N/Y181C double mutant infected in human MT4 cells by p24 antigen assay in the presence of 10% FBS; type: functional; conditions: Human immunodeficiency virus 1, MT4; read-out: CIC95; outline: as §1
[17] = Oral bioavailability in Sprague-Dawley rat at 10 mg/kg; type: ADME, organism-based; conditions: in vivo; outline: as §2
Rattus norvegicus = test: Dose normalized AUC in Sprague-Dawley rat at 10 mg/kg, po; type: ADME, organism-based; design: dose 10 mg/kg, route oral; conditions: in vivo; outline: as §2
[18] = test system: Human immunodeficiency virus; test: Antiviral activity against Human immunodeficiency virus expressing RT K103N mutant infected in human MT4 cells by p24 antigen assay in the presence of 10% FBS; type: functional; conditions: Human immunodeficiency virus 1, MT4; read-out: CIC95; outline: as §1
MT4 [19] = test: Cytotoxicity against human MT4 cells; type: cell-based; outline: as §5
[20] = target: Human immunodeficiency virus type 1 reverse transcriptase (Human immunodeficiency virus 1, UniProt Q72547, Y181C); test: Inhibition of Human immunodeficiency virus reverse transcriptase Y181C mutant by SPA assay
Outline: (§6)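 Scintillation proximity assay (SPA) of mutant RT enzyme inhibition. Values are geometric means of at least two determinations.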

[21] = test system: Human immunodeficiency virus; test: Antiviral activity against Human immunodeficiency virus expressing wild type RT infected in human MT4 cells by p24 antigen assay in the presence of 50% normal human serum relative to MK-4965; type: functional
[22] = target: Human immunodeficiency virus type 1 reverse transcriptase (Human immunodeficiency virus 1, UniProt Q72547, K103N); test: Inhibition of Human immunodeficiency virus reverse transcriptase K103N mutant by SPA assay; outline: as §6
[23] = Half life in Sprague-Dawley rat at 1 mg/kg, iv; type: ADME, organism-based; design: dose 1 mg/kg, route intravenous; conditions: in vivo
Outline: (§7)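 Sprague Dawley rats dosed iv at 1 mpk in DMSO via indwelling jugular vein cannula, no oral arm. Plasma concentrations by LC-MS.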

[24] = Volume of distribution in Sprague-Dawley rat at 1 mg/kg, iv; type: ADME, organism-based; design: dose 1 mg/kg, route intravenous; conditions: in vivo; outline: as §7
[25] = Plasma clearance in Sprague-Dawley rat at 1 mg/kg, iv; type: ADME, organism-based; design: dose 1 mg/kg, route intravenous; outline: as §7

Row | Structure (SMILES) | IC95 [1] [nM] | clearance [2] [mL/min/kg] | Ki [3] [nM] | fraction unbound [5] | Vd [6] [L/kg] | IC95 [7] [nM] | IC95 [9] [nM] | IC95 [10] [nM] | IC95 [11] [nM] | IC95 [12] [nM] | half-life [13] [h] | Activity (MT4 [15]) | IC95 [16] [nM] | bioavailability [17] [%] | AUC/dose (Rattus norvegicus) [µM·h] | IC95 [18] [nM] | Activity (MT4 [19]) | Ki [20] [nM] | Ki [22] [nM] | other results
1 | N#Cc1cc(Cl)cc(Oc2c(Cl)ccn(Cc3n[nH]c4ncccc34)c2=O)c1 | 7.8 | 12 | 0.77 | 0.033 | 2 | 20 | 12 | 69 | 2.4 | 7.7 | 4 | Non-toxic | 7 | 57 | 1.6 | 2.9 | Non-toxic | 1 | 1.5 | fold change (FC) [4]: 4; fold change (FC) [8]: 10; fold change (FC) [14]: 4; fold change (FC) [21]: 4
2 | Cc1ccn(Cc2n[nH]c3ncccc23)c(=O)c1Oc1cc(Cl)cc(C#N)c1 |  | 11 | 2.5 |  | 3.7 |  |  |  | 3.6 | 12 |  | Non-toxic | 31 | 8.5 | 0.31 | 10 |  | 3.1 | 3.7 | 
3 | N#Cc1cc(Cl)cc(Oc2c(Cl)c(Cl)cn(Cc3n[nH]c4ncccc34)c2=O)c1 | 15 | 27 | 1 |  | 27 |  |  |  | 4.6 | 15 | 19 | Non-toxic | 31 | 0 | 0 | 11 |  | 1.3 | 1.6 | 
4 | N#Cc1cc(Cl)cc(Oc2cc(Cc3n[nH]c4ncccc34)ccc2Cl)c1 |  |  | 0.24 |  |  |  |  |  | 22 |  |  |  |  |  |  | 211 |  | 0.51 | 0.48 | 
5 | Cc1ccn(CCc2n[nH]c3ncccc23)c(=O)c1Oc1cc(Cl)cc(C#N)c1 |  |  | 25 |  |  |  |  |  | 248 | 611 |  | Non-toxic |  |  |  | 447 |  | 51 | 58 | half-life [23]: 0.75 h; Vd [24]: 0.6 L/kg; clearance [25]: 31 mL/min/kg
6 | Cc1cc(/C=C/C#N)cc(C)c1Nc1ccnc(Nc2ccc(C#N)cc2)n1 [RILPIVIRINE] |  |  |  | 0.003 |  | 104 | 46 | 311 |  | 36 |  |  |  |  |  |  | Non-toxic |  |  | 
7 | N#Cc1cc(Cl)cc(Oc2cc(OCc3n[nH]c4nc(N)ccc34)ccc2Cl)c1 | 27 |  | 0.2 | 0.035 |  | 175 | 54 | 589 | 5 | 26 |  | Non-toxic | 73 |  |  | 12 | Non-toxic |  |  | 
8 | N#Cc1cc(Cl)cc(Oc2c(Cl)ccn(Cc3n[nH]c4nc(N)ccc34)c2=O)c1 | 63 | 12 | 1.3 |  | 0.8 |  |  |  | 1.9 | 11 | 1.4 | Non-toxic | 30 | 6 | 0.15 | 7.1 |  | 1.8 | 2.1 | 
9 | CCc1nn(CCO)c(CC)c1Oc1cc(C#N)cc(C#N)c1 [LERSIVIRINE] |  |  |  | 0.49 |  | 68 | 70 | 100 |  | 40 |  |  |  |  |  |  | Non-toxic |  |  | 
